Active and inactive are the calls of the source. The calls are words filed in the database; no cut-off is given here.
Key:
[1] = test system: Cryptococcus gattii species complex; test: Antifungal activity against Cryptococcus gattii 196L/03 assessed as reduction in ergosterol content at MIC after 24 hrs by spectrophotometric analysis; assay type: functional, organism-based; conditions: Cryptococcus bacillisporus
In short: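 Pellet washed and weighed, then saponified in 25% ethanolic KOH at 85°C for 1 h. Extracted with water and n-heptane, read at 282 and 230 nm. Ergosterol taken from a standard curve and expressed as % of growth control.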

[2] = test system: Cryptococcus gattii species complex; test: Ratio of compound MIC for Cryptococcus gattii LMM818 in presence of amphotericin B to compound MIC for Cryptococcus gattii LMM818 in absence of amphotericin B by checkerboard microtiter test; assay type: functional, Cryptococcus bacillisporus
In short: (§1)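 Checkerboard microdilution: eight two-fold dilutions of test compound (0.11 to 15.6 µM) crossed with amphotericin B (0.025 to 3.9 µM, in DMSO) or fluconazole (0.48 to 62.5 µM, in water). Inoculum per CLSI M27-A3 in RPMI-MOPS pH 7.0, 1-5 x10^3 cells/mL. Growth 48 to 72 h. Effective MIC is the combination concentration giving complete inhibition. FICs derived from MICs in combination versus alone.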

[3] = test system: Cryptococcus gattii species complex; test: Ratio of compound MIC for Cryptococcus gattii 135L/03 in presence of amphotericin B to compound MIC for Cryptococcus gattii 135L/03 in absence of amphotericin B by checkerboard microtiter test; assay type: functional, Cryptococcus bacillisporus
Cryptococcus neoformans [4] = test: Ratio of compound MIC for Cryptococcus neoformans ATCC 28957 in presence of fluconazole to compound MIC for Cryptococcus neoformans ATCC 28957 in absence of fluconazole by checkerboard microtiter test; assay type: functional; in short: as §1
[5] = test system: Cryptococcus gattii species complex; test: Ratio of compound MIC for Cryptococcus gattii 547/OTTI-97-PI-10 in presence of amphotericin B to compound MIC for Cryptococcus gattii 547/OTTI-97-PI-10 in absence of amphotericin B by checkerboard microtiter test; assay type: functional, Cryptococcus bacillisporus; in short: as §1
[6] = test system: Cryptococcus gattii species complex; test: Ratio of compound MIC for Cryptococcus gattii L24/01 in presence of amphotericin B to compound MIC for Cryptococcus gattii L24/01 in absence of amphotericin B by checkerboard microtiter test; assay type: functional, Cryptococcus bacillisporus; in short: as §1
Cryptococcus neoformans [7] = test: Ratio of compound MIC for Cryptococcus neoformans LMM820 in presence of amphotericin B to compound MIC for Cryptococcus neoformans LMM820 in absence of amphotericin B by checkerboard microtiter test; assay type: functional; in short: as §1
Cryptococcus neoformans [8] = test: Ratio of compound MIC for Cryptococcus neoformans WP in presence of fluconazole to compound MIC for Cryptococcus neoformans WP in absence of fluconazole by checkerboard microtiter test; assay type: functional; in short: as §1
Cryptococcus neoformans [9] = test: Ratio of compound MIC for Cryptococcus neoformans CN31 in presence of fluconazole to compound MIC for Cryptococcus neoformans CN31 in absence of fluconazole by checkerboard microtiter test; assay type: functional; in short: as §1
Cryptococcus neoformans [10] = test: Ratio of compound MIC for Cryptococcus neoformans F10 in presence of amphotericin B to compound MIC for Cryptococcus neoformans F10 in absence of amphotericin B by checkerboard microtiter test; assay type: functional; in short: as §1
[11] = test system: Cryptococcus gattii species complex; test: Ratio of compound MIC for Cryptococcus gattii L24/01 in presence of fluconazole to compound MIC for Cryptococcus gattii L24/01 in absence of fluconazole by checkerboard microtiter test; assay type: functional, Cryptococcus bacillisporus; in short: as §1
[12] = test system: Cryptococcus gattii species complex; test: Ratio of compound MIC for Cryptococcus gattii 23/10993 in presence of amphotericin B to compound MIC for Cryptococcus gattii 23/10993 in absence of amphotericin B by checkerboard microtiter test; assay type: functional, Cryptococcus bacillisporus; in short: as §1
[13] = test system: Cryptococcus gattii species complex; test: Ratio of compound MIC for Cryptococcus gattii L27/01 in presence of amphotericin B to compound MIC for Cryptococcus gattii L27/01 in absence of amphotericin B by checkerboard microtiter test; assay type: functional, Cryptococcus bacillisporus; in short: as §1
Cryptococcus neoformans [14] = test: Ratio of compound MIC for Cryptococcus neoformans 5396 in presence of fluconazole to compound MIC for Cryptococcus neoformans 5396 in absence of fluconazole by checkerboard microtiter test; assay type: functional; in short: as §1
Cryptococcus neoformans [15] = test: Ratio of compound MIC for Cryptococcus neoformans CN31 in presence of amphotericin B to compound MIC for Cryptococcus neoformans CN31 in absence of amphotericin B by checkerboard microtiter test; assay type: functional; in short: as §1
Cryptococcus gattii = test: Ratio of compound MIC for Cryptococcus gattii ATCC 24065 in presence of fluconazole to compound MIC for Cryptococcus gattii ATCC 24065 in absence of fluconazole by checkerboard microtiter test
[16] = test system: Cryptococcus gattii species complex; test: Ratio of compound MIC for Cryptococcus gattii 547/OTTI-97-PI-10 in presence of fluconazole to compound MIC for Cryptococcus gattii 547/OTTI-97-PI-10 in absence of fluconazole by checkerboard microtiter test; assay type: functional, Cryptococcus bacillisporus; in short: as §1
[17] = test system: Cryptococcus gattii species complex; test: Ratio of compound MIC for Cryptococcus gattii L28/02 in presence of fluconazole to compound MIC for Cryptococcus gattii L28/02 in absence of fluconazole by checkerboard microtiter test; assay type: functional, Cryptococcus bacillisporus; in short: as §1
[18] = test system: Cryptococcus gattii species complex; test: Ratio of compound MIC for Cryptococcus gattii ICB181 in presence of fluconazole to compound MIC for Cryptococcus gattii ICB181 in absence of fluconazole by checkerboard microtiter test; assay type: functional, Cryptococcus bacillisporus; in short: as §1
[19] = test system: Cryptococcus gattii species complex; test: Ratio of compound MIC for Cryptococcus gattii 1913ER in presence of amphotericin B to compound MIC for Cryptococcus gattii 1913ER in absence of amphotericin B by checkerboard microtiter test; assay type: functional, Cryptococcus bacillisporus; in short: as §1
Cryptococcus neoformans [20] = test: Ratio of compound MIC for Cryptococcus neoformans VM-MCMMPI in presence of fluconazole to compound MIC for Cryptococcus neoformans VM-MCMMPI in absence of fluconazole by checkerboard microtiter test; assay type: functional; in short: as §1
Cryptococcus neoformans [21] = test: Ratio of compound MIC for Cryptococcus neoformans ATCC 24067 in presence of amphotericin B to compound MIC for Cryptococcus neoformans ATCC 24067 in absence of amphotericin B by checkerboard microtiter test; assay type: functional; in short: as §1
Cryptococcus neoformans [22] = test: Ratio of compound MIC for Cryptococcus neoformans 28JF in presence of amphotericin B to compound MIC for Cryptococcus neoformans 28JF in absence of amphotericin B by checkerboard microtiter test; assay type: functional; in short: as §1
Cryptococcus neoformans [23] = test: Ratio of compound MIC for Cryptococcus neoformans 27JF in presence of amphotericin B to compound MIC for Cryptococcus neoformans 27JF in absence of amphotericin B by checkerboard microtiter test; assay type: functional; in short: as §1
Cryptococcus neoformans [24] = test: Ratio of compound MIC for Cryptococcus neoformans 27JF in presence of fluconazole to compound MIC for Cryptococcus neoformans 27JF in absence of fluconazole by checkerboard microtiter test; assay type: functional; in short: as §1
Cryptococcus neoformans [25] = test: Ratio of compound MIC for Cryptococcus neoformans 28JF in presence of fluconazole to compound MIC for Cryptococcus neoformans 28JF in absence of fluconazole by checkerboard microtiter test; assay type: functional; in short: as §1
Cryptococcus neoformans [26] = test: Ratio of compound MIC for Cryptococcus neoformans ATCC 62066 in presence of fluconazole to compound MIC for Cryptococcus neoformans ATCC 62066 in absence of fluconazole by checkerboard microtiter test; assay type: functional; in short: as §1
Cryptococcus neoformans [27] = test: Ratio of compound MIC for Cryptococcus neoformans 96806 in presence of fluconazole to compound MIC for Cryptococcus neoformans 96806 in absence of fluconazole by checkerboard microtiter test; assay type: functional; in short: as §1
Cryptococcus neoformans [28] = test: Ratio of compound MIC for Cryptococcus neoformans F10 in presence of fluconazole to compound MIC for Cryptococcus neoformans F10 in absence of fluconazole by checkerboard microtiter test; assay type: functional; in short: as §1
Cryptococcus neoformans [29] = test: Ratio of compound MIC for Cryptococcus neoformans WP in presence of amphotericin B to compound MIC for Cryptococcus neoformans WP in absence of amphotericin B by checkerboard microtiter test; assay type: functional; in short: as §1

Structure (SMILES) | fractional inhibitory concentration index (FICI) [2] | fractional inhibitory concentration index (FICI) [3] | fractional inhibitory concentration index (FICI) (Cryptococcus neoformans [4]) | fractional inhibitory concentration index (FICI) [5] | fractional inhibitory concentration index (FICI) [6] | fractional inhibitory concentration index (FICI) (Cryptococcus neoformans [7]) | fractional inhibitory concentration index (FICI) (Cryptococcus neoformans [8]) | fractional inhibitory concentration index (FICI) (Cryptococcus neoformans [9]) | fractional inhibitory concentration index (FICI) (Cryptococcus neoformans [10]) | fractional inhibitory concentration index (FICI) [11] | fractional inhibitory concentration index (FICI) [12] | fractional inhibitory concentration index (FICI) [13] | fractional inhibitory concentration index (FICI) (Cryptococcus neoformans [14]) | fractional inhibitory concentration index (FICI) (Cryptococcus neoformans [15]) | fractional inhibitory concentration index (FICI) (Cryptococcus gattii) | fractional inhibitory concentration index (FICI) [16] | fractional inhibitory concentration index (FICI) [17] | fractional inhibitory concentration index (FICI) [18] | fractional inhibitory concentration index (FICI) [19] | fractional inhibitory concentration index (FICI) (Cryptococcus neoformans [20]) | further results
OC(Cn1cncn1)(Cn1cncn1)c1ccc(F)cc1F [FLUCONAZOLE] |  |  |  |  |  |  |  |  |  |  |  |  |  |  |  |  |  |  |  |  | Activity [1]: Active
COc1ccc(-c2csc(N/N=C/C3CCCCC3)n2)cc1 | 1.46 | 1.46 | 2.51 | 2.58 | 2.38 | 2.78 | 2.21 | 2.58 | 1.46 | 6.79 | 2.36 | 2.66 | 3.48 | 2.78 | 2.43 | 3.46 | 4.38 | 4.46 | 1.75 | 4.46 | fractional inhibitory concentration index (FICI) (Cryptococcus neoformans [21]): 2.36; fractional inhibitory concentration index (FICI) (Cryptococcus neoformans [22]): 1.75; fractional inhibitory concentration index (FICI) (Cryptococcus neoformans [23]): 2.78; fractional inhibitory concentration index (FICI) (Cryptococcus neoformans [24]): 4.59; fractional inhibitory concentration index (FICI) (Cryptococcus neoformans [25]): 4.59; fractional inhibitory concentration index (FICI) (Cryptococcus neoformans [26]): 3.58; fractional inhibitory concentration index (FICI) (Cryptococcus neoformans [27]): 1.01; fractional inhibitory concentration index (FICI) (Cryptococcus neoformans [28]): 2.46; fractional inhibitory concentration index (FICI) (Cryptococcus neoformans [29]): 1.46
C(=N\Nc1nc(-c2ccccc2)cs1)/C1CCCCC1 | 2.58 | 2.67 | 4.47 | 4.74 | 4.87 | 4.3 | 2.47 | 3.97 | 2.62 | 2.47 | 2.67 | 1.34 | 2.4 | 2.47 | 1.58 | 4.47 | 2.47 | 2.58 | 1.47 | 4.47 | fractional inhibitory concentration index (FICI) (Cryptococcus neoformans [21]): 2.67; fractional inhibitory concentration index (FICI) (Cryptococcus neoformans [22]): 1.38; fractional inhibitory concentration index (FICI) (Cryptococcus neoformans [23]): 2.58; fractional inhibitory concentration index (FICI) (Cryptococcus neoformans [24]): 6.8; fractional inhibitory concentration index (FICI) (Cryptococcus neoformans [25]): 1.99; fractional inhibitory concentration index (FICI) (Cryptococcus neoformans [26]): 2.04; fractional inhibitory concentration index (FICI) (Cryptococcus neoformans [27]): 1.76; fractional inhibitory concentration index (FICI) (Cryptococcus neoformans [28]): 4.47; fractional inhibitory concentration index (FICI) (Cryptococcus neoformans [29]): 2.41
C[C@@H]1[C@H](O)[C@@H](C)/C=C/C=C/C=C/C=C/C=C/C=C/C=C/[C@H](O[C@@H]2O[C@H](C)[C@@H](O)[C@H](N)[C@@H]2O)C[C@@H]2O[C@](O)(C[C@@H](O)C[C@@H](O)[C@H](O)CC[C@@H](O)C[C@@H](O)CC(=O)O[C@H]1C)C[C@H](O)[C@H]2C(=O)O [AMPHOTERICIN B] |  |  |  |  |  |  |  |  |  |  |  |  |  |  |  |  |  |  |  |  | Activity [1]: inactive
COc1ccc(-c2csc(N/N=C(\C)CCO)n2)cc1 | 4.98 | 4.98 | 2.28 | 2.98 | 4.98 | 2.58 | 2.32 | 4.38 | 2.47 | 3.32 | 3.51 | 4.61 | 1.32 | 4.98 | 0.88 | 3.31 | 1.01 | 1.99 | 2.78 | 4.33 | Activity [1]: inactive; fractional inhibitory concentration index (FICI) (Cryptococcus neoformans [21]): 2.78; fractional inhibitory concentration index (FICI) (Cryptococcus neoformans [22]): 2.58; fractional inhibitory concentration index (FICI) (Cryptococcus neoformans [23]): 2.67; fractional inhibitory concentration index (FICI) (Cryptococcus neoformans [24]): 7.44; fractional inhibitory concentration index (FICI) (Cryptococcus neoformans [25]): 1.47; fractional inhibitory concentration index (FICI) (Cryptococcus neoformans [26]): 2.3; fractional inhibitory concentration index (FICI) (Cryptococcus neoformans [27]): 2.01; fractional inhibitory concentration index (FICI) (Cryptococcus neoformans [28]): 4.33; fractional inhibitory concentration index (FICI) (Cryptococcus neoformans [29]): 2.78
c1ccc(-c2csc(NN=C3CCCC3)n2)cc1 | 2.58 | 1.46 | 3.36 | 2.66 | 2.16 | 2.66 | 2.46 | 2.71 | 2.58 | 6.46 | 2.18 | 2.48 | 3.46 | 2.66 | 3.71 | 5.96 | 4.22 | 4.58 | 1.04 | 4.21 | fractional inhibitory concentration index (FICI) (Cryptococcus neoformans [21]): 1.46; fractional inhibitory concentration index (FICI) (Cryptococcus neoformans [22]): 2.46; fractional inhibitory concentration index (FICI) (Cryptococcus neoformans [23]): 2.66; fractional inhibitory concentration index (FICI) (Cryptococcus neoformans [24]): 3.33; fractional inhibitory concentration index (FICI) (Cryptococcus neoformans [25]): 3.77; fractional inhibitory concentration index (FICI) (Cryptococcus neoformans [26]): 2.46; fractional inhibitory concentration index (FICI) (Cryptococcus neoformans [27]): 1.01; fractional inhibitory concentration index (FICI) (Cryptococcus neoformans [28]): 1.98; fractional inhibitory concentration index (FICI) (Cryptococcus neoformans [29]): 1.46

From ChEMBL document CHEMBL3616437, “Thiazole compounds with activity against Cryptococcus gattii and Cryptococcus neoformans in vitro” (Eur J Med Chem, 2015)
